According to PubChem BioAssay AID489030 (Sanford-Burnham Center for Chemical Genomics, 2010):
The campaign covered roughly 330,000 compounds. About 2,400 (0.73%) were called active. How the source made its calls: active means inhibition of at least 40% at 20 µM; inactive means the rest. For the sample, actives were picked, then their nearest neighbours and some compounds at random.

molecular target: Apoptotic protease-activating factor 1 (Homo sapiens) (UniProt O14727); assay: blockers of Apaf-1-driven caspase-3 activation – biochemical, DEVD-Rh110 fluorescence, uHTS, primary screen (AID 489030); details: reconstituted apoptosome caspase-3 activity, at 20 µM, hits give high values;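 further: plate controls were DMSO wells for no effect and DEVD-CHO caspase inhibitor wells for full effect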
Sequence (O14727 whole entry, looked up): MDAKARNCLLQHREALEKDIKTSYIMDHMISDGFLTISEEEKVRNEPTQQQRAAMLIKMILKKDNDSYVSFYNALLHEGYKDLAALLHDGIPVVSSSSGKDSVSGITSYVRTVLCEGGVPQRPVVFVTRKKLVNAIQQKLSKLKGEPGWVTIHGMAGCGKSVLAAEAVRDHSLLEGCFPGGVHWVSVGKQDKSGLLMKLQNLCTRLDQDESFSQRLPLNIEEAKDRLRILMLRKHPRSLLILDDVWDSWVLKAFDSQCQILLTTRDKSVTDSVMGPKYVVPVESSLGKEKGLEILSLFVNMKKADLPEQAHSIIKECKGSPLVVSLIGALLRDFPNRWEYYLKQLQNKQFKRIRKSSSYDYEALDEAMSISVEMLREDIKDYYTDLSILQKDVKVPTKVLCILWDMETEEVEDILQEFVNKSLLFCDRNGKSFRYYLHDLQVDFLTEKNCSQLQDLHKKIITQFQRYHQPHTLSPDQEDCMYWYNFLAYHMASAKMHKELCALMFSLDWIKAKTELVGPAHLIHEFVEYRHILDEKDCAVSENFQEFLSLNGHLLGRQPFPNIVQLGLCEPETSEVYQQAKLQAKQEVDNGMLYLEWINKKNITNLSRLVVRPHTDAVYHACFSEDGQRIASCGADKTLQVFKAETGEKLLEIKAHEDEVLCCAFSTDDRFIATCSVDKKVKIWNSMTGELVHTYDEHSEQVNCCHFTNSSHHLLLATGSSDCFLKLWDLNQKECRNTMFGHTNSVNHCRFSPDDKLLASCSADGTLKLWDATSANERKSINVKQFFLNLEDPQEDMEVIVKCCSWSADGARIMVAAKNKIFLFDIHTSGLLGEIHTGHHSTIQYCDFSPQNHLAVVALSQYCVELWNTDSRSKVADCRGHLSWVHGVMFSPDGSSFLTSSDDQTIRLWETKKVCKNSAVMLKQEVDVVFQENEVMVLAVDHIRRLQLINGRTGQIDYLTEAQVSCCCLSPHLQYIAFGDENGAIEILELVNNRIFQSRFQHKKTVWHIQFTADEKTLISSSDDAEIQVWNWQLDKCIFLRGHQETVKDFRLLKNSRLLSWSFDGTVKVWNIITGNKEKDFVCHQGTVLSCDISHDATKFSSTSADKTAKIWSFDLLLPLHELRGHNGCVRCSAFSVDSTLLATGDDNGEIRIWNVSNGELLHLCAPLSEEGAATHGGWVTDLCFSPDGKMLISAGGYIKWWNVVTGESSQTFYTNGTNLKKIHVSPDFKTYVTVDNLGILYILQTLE
How it was run: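 System: reconstituted apoptosome with Apaf-1, cytochrome c, caspase-9, procaspase-3, dATP; Signal: Rh110 fluorescence intensity; Schedule: 30 min compound preincubation, 50 min activation, room temperature; Reagent: cytochrome c trigger plus (Z-DEVD)2-Rh110 caspase-3 substrate.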

| Compound | inhibition |
| --- | --- |
| CC(=O)OCC(COC(C)=O)OC(C)=O | 6.7% (inactive) |
| CCc1ccc(CNC(=O)C2CCN(c3nnc(C)c4c(C)n(-c5ccc(C)cc5)nc34)CC2)cc1 | 42.3% (active) |
| CCn1cc(CN2CCC(C(=O)Nc3cccc(-c4cccc(Cl)c4)c3)CC2)cn1 | 33.8% (inactive) |
| CN1C(=O)/C(=C/c2ccco2)SC1=Nc1cccc(C(=O)O)c1 | 20% (inactive) |
| CCN1C(=O)N[C@@H](CCc2ccccc2)C(C(=O)OC)=C1C | 17.6% (inactive) |
| Cc1cc(C)cc(OCC(=O)Nc2ccc(N3CCOCC3)cc2N2CCOCC2)c1 | 21.9% (inactive) |
| COc1cccc(-c2sc3ccc(OC)cc3c2-c2ccc(OCCN3CCCCC3)cc2)c1 | 61.8% (active) |
| NC[C@H](Cc1ccccc1)NCCc1cc(C(F)(F)F)cc(C(F)(F)F)c1 | 60.8% (active) |
| O=C(Nc1cccc(-c2cccc(Cl)c2)c1)C1CCN(C2CCC2)CC1 | 25.3% (inactive) |
| COc1ccc(S(=O)(=O)NCCCc2ccccc2)cc1 | -8.3% (inactive) |
| O=C(NC1CCCCC1)c1ccc(-c2ccc(Cl)cc2)o1 | 15% (inactive) |
| Nc1nc(NCC(=O)O)nc(N2CCCCCC2)c1[N+](=O)[O-] | -0.54% (inactive) |
| CN1CCN(c2ccccc2NC(=O)COc2ccc(C3CCCCC3)cc2)CC1 | 43.6% (active) |
| O=[N+]([O-])c1ccc(N(CCO)Cc2ccccc2)c([N+](=O)[O-])c1 | 5.52% (inactive) |
| C=CCn1c(C(C)NC(=O)CC)nc2ccccc21 (centres undefined) | -0.828% (inactive) |
| CCCN1CCn2c3c(c4cc(Br)ccc42)CCCC31 (centres undefined) | 12.8% (inactive) |
| COc1nc(NC2CCCCC2)nc(N2CCCCCC2)n1 | 15.5% (inactive) |
| CCCCN1C(=S)NC[C@@H]1C(C)CC (some centres undefined) | 1.66% (inactive) |
| CC1=C(C(=O)OCc2ccccc2)C(c2ccc(C(F)(F)F)cc2)NC(=O)N1CCCCCC(=O)O (centres undefined) | 19.6% (inactive) |
| CC(=O)c1ccc(S(=O)(=O)Nc2ccc(C(=O)NCC(c3ccccc3)N(C)C)cc2)cc1 (centres undefined) | -18.1% (inactive) |
| CCC(=O)NCc1cc(-c2nn(C)c(=O)c3ccccc23)ccc1OC | -10.9% (inactive) |

| Compound | inhibition |
| --- | --- |
| O=Cc1c(Cl)cccc1Cl | -4.79% (inactive) |
| O=S1(=O)CCC(NC(=S)SCc2ccccc2Br)C1 (centres undefined) | 8.21% (inactive) |
| C=CCNC(=O)c1ccccc1SCc1c(C)noc1C | -5.84% (inactive) |
| CC(C)CNC(=O)/C=C/C(=O)O | -2.85% (inactive) |
| CN(C)/C=C(\C#N)C(=O)c1cccnc1Oc1ccc(F)cc1F | -17.9% (inactive) |
| C=CCC[C@H](Cc1ccc(F)cc1)C(=O)OC[C@@H](Cc1c[nH]c2ccccc12)NC(=O)[C@H](CC=C)CC(=O)N[C@H](CO)Cc1ccccc1 | 1.18% (inactive) |
| COC(=O)c1ccccc1NC(=O)CN(Cc1ccc(Cl)cc1)S(C)(=O)=O | -4.4% (inactive) |
| C=CCNc1nc(N)c(C(=C(C#N)C#N)c2ccccc2)s1 | 10.1% (inactive) |
| Cc1nn(Cc2ccccc2)c2c1C(c1ccccc1)C(C#N)=C(N)O2 (centres undefined) | 7.58% (inactive) |
| O=C(Nc1ccccc1C(=O)O)c1cc(S(=O)(=O)N2CCCCC2)cs1 | -2.29% (inactive) |
| CCc1nc(C)cn1S(=O)(=O)c1cc([N+](=O)[O-])ccc1Cl | 2.1% (inactive) |
| CC(NC(=O)c1ccccc1SCC(=O)N1CCCC1)c1ccccc1 (centres undefined) | 41.6% (active) |
| CCCCN(C(=O)C1=NN(c2cc(C)ccc2C)C(=O)CC1)c1c(N)n(CCC)c(=O)[nH]c1=O | -17% (inactive) |
| CCN1C(=NCc2ccc(OC)cc2)N[C@@H](CCc2ccccc2)[C@H](C(=O)NCc2ccc(OC)cc2)[C@H]1C | 40.4% (active) |
| c1ccc(CSc2nnc(-c3ccco3)c(-c3ccco3)n2)cc1 | 49.6% (active) |
| CC(=O)c1ccc(NC(=O)CSc2nc3ccccc3c(=O)n2CCCN2CCOCC2)cc1 | 2.62% (inactive) |
| CC[C@@H](C)[C@@H]1CN([C@@H](C)CN2CCC[C@H]2CN2C(N)=NC[C@H]2C(C)C)C(=N)N1CCc1ccc(Cl)c(Cl)c1 | 25.3% (inactive) |
| CC(C)c1nc(SCC(=O)Nc2cccc(C(=O)O)c2)c2c3c(sc2n1)CCCC3 | 7.92% (inactive) |
| CCOC(=O)c1ccc(NC(=O)Cn2cnc3cc(C)c(C)cc32)cc1 | -0.083% (inactive) |
| COc1ccc(Cn2cccc(NC(=O)Nc3ccc(C#N)cc3)c2=O)cc1 | -0.047% (inactive) |
| COc1cc(OC)cc(C(=O)OCC(=O)Nc2sccc2C(N)=O)c1 | -0.564% (inactive) |

| Compound | inhibition |
| --- | --- |
| O=C(COc1ccccc1[N+](=O)[O-])N/N=C/c1ccc[nH]1 | -17.6% (inactive) |
| C#CCOCCOCCOCCNc1nc(N2CCN(C(=O)[C@H](CCC(=O)O)n3cc(CN)nn3)CC2)nc(N2CCN(C(=O)[C@H](CCC(=O)O)n3cc(CN)nn3)CC2)n1 | -8.71% (inactive) |
| CC(C)(C)C(=O)N1CCC[C@@]1(CO)C(=O)O | 6.37% (inactive) |
| Cc1oc2c(c1C(=O)N1CCOCC1)C(=O)c1ccccc1C2=O | 65.9% (active) |
| CC(C)(C)CN1C(=O)C(=O)NC[C@H]1Cc1cccc2ccccc12 | -2.41% (inactive) |
| COc1ccc(-c2nc(N)sc2C2(O)C(=O)Nc3c(Br)cc(F)cc32)cc1OC (centres undefined) | 3.73% (inactive) |
| CC1CCN(C(=O)COC(=O)c2cc(S(=O)(=O)N3CCOCC3)ccc2Cl)CC1 | 3.82% (inactive) |
| O=C(CCNS(=O)(=O)c1ccccc1)NCCSc1ccc(Br)cc1 | 58.6% (active) |
| COCCNC(=O)c1ccc(Cn2c(SCC(=O)NCC3CCCO3)nc3ccc(Br)cc3c2=O)cc1 (centres undefined) | -13.8% (inactive) |
| C=CCC[C@H](Cc1ccc(F)cc1)C(=O)OC[C@@H](NC(=O)[C@@H](CC=C)CC(=O)N[C@H](CO)Cc1ccccc1)C(C)(C)C | 40.6% (active) |
| Cc1cccc(/C(N)=N/OC(=O)c2ccccc2Cl)c1 | 11.3% (inactive) |
| COc1cccc(-n2c(N)cc(=O)nc2SCC(=O)Nc2cc(C)on2)c1 | 0.469% (inactive) |
| COc1ccccc1C1C(C#N)=C(N)Oc2c1c(-c1ccccc1)nn2-c1ccccc1 (centres undefined) | 42.2% (active) |
| CN(C)CCOc1ccc(Cl)cc1C(C)(C)C | 4.15% (inactive) |
| CS(=O)(=O)N(CC(=O)N1CCN(c2ccc(F)cc2)CC1)C1CCCCC1 | -2.79% (inactive) |
| CCOC(=O)N1CCC(NC(=O)Cc2cn(C)c3ccccc23)CC1 | 3.3% (inactive) |
| Cc1ccc(S(=O)(=O)N2CCN(C(=O)Cn3c(=O)cnc4ccccc43)CC2)c(C)c1 | -0.646% (inactive) |
| CC1CCC2(CC1)NC(=O)N(CC(=O)c1ccc3c(c1)OCO3)C2=O (centres undefined) | -10.1% (inactive) |
| C#CCOCCOCCOCCNc1nc(N2CCN(C(=O)[C@H](CCC(=O)O)n3cc(C(N)CO)nn3)CC2)nc(N2CCN(C(=O)[C@H](CCCCN)n3cc(C(N)CC(C)C)nn3)CC2)n1 (some centres undefined) | 2.63% (inactive) |
| COc1cc(NC(=O)CCS(=O)(=O)c2ccc3c(c2)oc(=O)n3C)cc(OC)c1 | -0.825% (inactive) |
| CCOc1cc(NC(=S)NCCCN(C)C)c(OCC)cc1NC(=O)C1CC1 | -14.8% (inactive) |

| Compound | inhibition |
| --- | --- |
| CCN(CC)S(=O)(=O)c1cc([N+](=O)[O-])ccc1NNC(=O)Nc1ccccc1 | 7.25% (inactive) |
| COC(=O)CCCCCN1C(=O)NC(c2ccc(-c3ccccc3)cc2)C(C(=O)OCc2ccccc2)=C1C (centres undefined) | 19.3% (inactive) |
| COc1ccccc1C(=O)NCCC(=O)N(C)Cc1cccnc1 | -4.28% (inactive) |
| O=C(CCNS(=O)(=O)c1ccccc1)NCCCc1ccccc1 | 4.81% (inactive) |
| COCCn1nnnc1C(c1cc2ccc(OC)cc2[nH]c1=O)N1CCc2ccccc2C1 (centres undefined) | 56.8% (active) |
| CCOC(=O)N1CCC(=NNC(N)=O)CC1 | 1.89% (inactive) |
| CN(C)CCCN(C(=O)c1ccc(S(=O)(=O)N2CCCc3ccccc32)cc1)c1nc2ccc(F)cc2s1 | 23.6% (inactive) |
| CC1CC(=S)Nc2ccccc2N1Cc1ccccc1 (centres undefined) | 41.4% (active) |
| c1ccc(C[C@H]2CNCCN2CCC23CC4CC(CC(C4)C2)C3)cc1 | 47.5% (active) |
| Cn1c(SCC(=O)C(C)(C)C)nnc1-c1ccccn1 | -10.6% (inactive) |
| CCC(=O)Nc1ccc2nn(-c3ccc(F)cc3)nc2c1 | 17.5% (inactive) |
| CC(Oc1ccc(Cl)cc1)c1ccnn1S(C)(=O)=O (centres undefined) | 0.147% (inactive) |
| COc1ccc(NC(=O)c2cccc3c2C(=O)N(CC2CCCO2)C3)cc1OC (centres undefined) | 2.96% (inactive) |
| CC(C)c1ccccc1OCC(O)CN(CC(O)COc1cccc2ccccc12)C(C)C (centres undefined) | 57.3% (active) |
| COc1ccccc1CNC(=O)[C@@H]1CCCN1C(=O)[C@@H]1Cc2ccccc2CN1C(=O)OC(C)(C)C | 11% (inactive) |
| CSc1ccc(CCNC(=O)C2CCN(c3nnc(-n4cccc4)s3)CC2)cc1 | 0.72% (inactive) |
| O=[N+]([O-])c1c(NCCO)cc(Sc2nc3ccccc3s2)c2nonc12 | 90.7% (active) |
| Cc1ccc(C(C)C)c(OCc2nnc(SCC(=O)Nc3nccs3)n2C)c1 | 11.4% (inactive) |
| CC(C)CC(=O)N1CCN(Cc2ccccc2Br)CC1 | 8.5% (inactive) |
| O=C(NCc1ccccn1)c1ccc2nc(-c3ccco3)c(-c3ccco3)nc2c1 | 60.6% (active) |
| CCOc1ccc(N2CC(C(=O)N/N=C/c3sccc3C)CC2=O)cc1 (centres undefined) | -13.2% (inactive) |
